Beta cell apopt: inhibitors of cytokine-induced beta cell apoptosis, primary screen, luminescence. INS-1E cytokine-induced death, ATP luminescence, 48 h; percent of positive-control rescue, neutral wells zero. protection from apoptosis, % (concentration not given with the values). actives 0.8% (n = 300,000);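 active = Every replicate reaches about 75%, or at least half do and their mean reaches it too, limit read from the data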;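 note: 0% = cytokine-treated negative control wells and 100% = positive control rescue; higher means more ATP so stronger rescue from cytokine killing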
PfHsp90 set2: growth inhibition of PfHsp90-expressing yeast, primary screen, antimalarial PfHsp90 inhibitor project, S. cerevisiae, BacTiter-Glo luminescence, single point, set 2. AID 504621, 2011. inhibition, % at 9.4 µM. BacTiter-Glo ATP, 48 h; yeast lacking PDR1 and PDR3 efflux regulators. actives 0.32% (n = 310,000);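 active = every replicate shows inhibition above about 80%, whatever the replicate mean, limit read from the data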;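 note: 0% = DMSO neutral controls and 100% = 20 µM radicicol positive controls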
SKKanGAS inh: S. pyogenes SKKanGAS growth inhibitors in kanamycin, primary screen, streptokinase expression inhibitor project, SKKanGAS strain, BacTiter-Glo luminescence; inhibition, % at 7.5 µM; 6 h; actives 1.3% (n = 300,000);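 active = mean replicate score, as percent of positive control median, at least 50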;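 note: strain carries kanamycin resistance gene driven by streptokinase promoter and grows in 40 µg/ml kanamycin; loss of luminescence reflects streptokinase promoter inhibition or plain growth inhibition; 0% = median of DMSO wells and 100% = positive control at its reference dose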
CSC inhib: cancer stem cell viability inhibitors, primary screen, luminescence; inhibition, % at 7.5 µM; actives 1.1% (n = 300,000); cancer stem cell-like cells viability; in the data active = inhibition above about 75%; tested in HMLE shEcad cells
HIF act: HIF pathway transcriptional activators, primary screen, cell-based, U2OS HRE-luciferase, luminescence | activation, % at 7.5 µM (by protocol) | AID 1910, 2009 | actives 0.32% (n = 300,000) | U2OS HRE-luciferase reporter; normalized: DMSO 0%, desferrioxamine 100%;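 active = mean activation of at least 10% of the iron chelator positive control signal, with at least half of replicates also reaching 10%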
T cruzi inh: inhibitors of intracellular T. cruzi growth, primary screen, luminescence, NIH3T3 host cells | T. cruzi beta-gal in NIH3T3, 90 h | inhibition, % (concentration not given with the values) | actives 1.4% (n = 300,000) | AID 1885, 2009;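 active = mean inhibition across valid replicates above about 55%, limit read from the data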;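 note: signal also drops with host cell toxicity which is not excluded here; 0% = plate median of DMSO wells and 100% = zero luminescence signal; higher percent means less beta-gal luminescence so fewer parasites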
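Incubation – ≥90 h infection period, 3 h prior cell attachment · System – NIH/3T3 fibroblasts plus reporter T. cruzi · Doses – compound pinned at 50 nL/well, DMSO · Read-out basis – percent inhibition of parasite-derived β-gal signal · Signal – luminescent β-galactosidase signal after 60 min lysis · Also added – 5000 T. cruzi trypomastigotes/well · Medium – Low-serum DMEM with 2% FBS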
Numbers without * were called inactive; u = inconclusive; x = no result shown. This is a sample that favours compounds with a hit; in the whole collection about 3.6% have one here.

SMILES	Beta cell apopt	PfHsp90 set2	SKKanGAS inh	CSC inhib	HIF act	T cruzi inh
O=C(Nc1ccccc1)C(Cc1ccccc1)c1ccccc1 (centres undefined)	x	2	x	x	x	x
COc1cc(/C=C/C(=O)OCC(=O)NCc2cccs2)ccc1OCC#N	-13	20	-2	1	0	1
O=C(/C(=C/O)N=Nc1ccccc1)c1ccc(Cl)cc1	27	106*	-3	71	1	-30
CC(=O)c1c(O)c2ccccc2n(C)c1=O	2	11	18	x	0	-15
COc1cnc(-c2ccccn2)nc1Sc1ccc(Cl)cc1	12	x	u	-2	0	19
Cc1ccc(OCC(=O)N2CCN(c3nnc(-c4ccc(C)cc4)c4ccccc34)CC2)cc1	28	x	39	x	-1	61*
CCN(CC)C1=CC(=[N+]2CCCC2)CC(C)(C)C1	46	19	-9	13	-1	64*
Cc1[nH]c2ccc3ncccc3c2c1C	-2	-10	-6	-5	1	6
CCOC(=O)N1CCC(NC(=O)c2cc(COc3ccccc3SC)on2)CC1	4	13	3	-28	1	8
Cc1cc(Nc2ccccc2)cc(=O)n1C	-3	-24	2	10	41*	-4
COc1ccc(/C=C/C(=O)NC(=S)NNC(=O)c2cccs2)cc1OC	1	18	73*	0	0	3
Cc1ccc(CSc2nnc(-c3ccncc3)n2C)cc1	4	-19	4	7	0	-7
CC(C)CCNC(=O)C1CCC(CNS(=O)(=O)c2cccc3nsnc23)CC1 (centres undefined)	4	-21	-2	-12	0	56*
O=C(CN1CCN(CC(=O)Nc2ccc3c(c2)OC2(CCCCC2)O3)CC1)Nc1cccc(F)c1	x	-7	x	x	x	x
CN(CCc1ccccn1)Cc1ccc(Cl)c(Cl)c1	2	12	-11	-4	0	62*
Cc1ccc(NC(=O)CC2S/C(=N/N=C/c3c[nH]c4ccccc34)NC2=O)cc1 (centres undefined)	-7	-18	3	3	x	-6
Cn1c(=O)c2c(nc(OC3CCCC3)n2C)n(C)c1=O	x	-11	x	x	x	x
Cc1noc(C)c1NC(=O)N(C)C[C@H]1Oc2ccc(NS(=O)(=O)c3cn(C)cn3)cc2C(=O)N([C@H](C)CO)C[C@@H]1C	2	11	x	x	x	x
CCOC(=O)c1cnc(-n2nc(C)cc2C)nc1NNc1cc(-c2ccccc2)nc(C)n1	x	x	103*	x	0	49
Cc1c(C)n(CCCN(C)C)c2ncnc(NCc3ccccc3)c12	-5	-12	2	-6	-1	55*
FC(F)(F)c1ccccc1/C=N/n1c(C2CCCCC2)n[nH]c1=S	x	-196	56*	x	0	-7
O=C(NNc1ccccc1)C(=O)NNS(=O)(=O)c1ccc(CCCl)cc1	0	8	0	105*	0	72*
COc1ccc(Cl)cc1-c1nc(-c2ccc(NC(=O)c3cccs3)cc2)no1	34	22	16	6	2	u
CCOC(=O)C1CCN(C(=O)c2cccc(S(=O)(=O)N3CCCc4ccccc43)c2)CC1	x	-2	x	x	x	x
CCOc1ccc(C(=O)OC2CCN(C)CC2)cc1	x	10	-2	60	2	37
CC(C)N=c1scc(-c2ccco2)n1/N=C/c1ccc(O)c(O)c1	11	9	x	99*	x	x
CCCCn1c(N)c(N(CC(C)C)C(=O)c2cccc(S(=O)(=O)N(CC)c3ccccc3)c2)c(=O)[nH]c1=O	x	2	x	x	x	x
CSc1nc(Sc2ccccc2Cl)c2ccccc2n1	-9	-1	59*	x	0	-1
Cc1cc(N2C(=O)C=CC2=O)c([N+](=O)[O-])cc1C	-8	117*	x	u	0	38

Screening data from PubChem.
